# Laboratory results taken from ChEMBL document CHEMBL1121527, “Heterocyclic analogues of the antihypertensive beta-adrenergic blocking agent (S)-2-[3-(ter-butylamino)-2-hydroxypropoxy]-3-cyanopyridine” (1980).
# Several values for one entry are separate records, joined by “and”; a condition that tells them apart may be missing. Equal entries are not always repeated.
# What was measured:
# Canis familiaris [1] = test: Beta adrenergic blockade activity was measured in anesthetized dogs by blockade of isoproterenol induced hypotension after iv administration; type: functional; conditions: Canis lupus familiaris
# Outline: (§1)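 Mongrel dogs of either sex (8–13 kg) anesthetized with vinbarbital 50 mg/kg iv. Vagi cut, trachea cannulated, with artificial respiration only if required. Blood pressure recorded via femoral artery catheter and heart rate from the pressure pulse. Drugs given through a femoral vein catheter. Isoproterenol challenge at 0.5 μg/kg iv; the resulting hypotension and tachycardia were computed.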
# Canis familiaris [2] = test: Beta adrenergic blockade activity was measured in anesthetized dogs by blockade of isoproterenol induced tachycardia after iv administration; type: functional; conditions: Canis lupus familiaris; outline: as §1
# Canis familiaris [3] = test: Tested for increase in iliac blood flow was measured in anesthetized dogs after timolol administered intravenous at dose 1600 mg/kg; type: functional, Canis lupus familiaris, Artery
# Canis familiaris [4] = test: Tested for increase in iliac blood flow was measured in anesthetized dogs before timolol administered intra arterially at dose […]; type: functional, Canis lupus familiaris, Artery
# Outline: (§2)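 Adult mongrel dogs of either sex (8–13 kg) under vinbarbital 50 mg/kg iv, with vagi cut and trachea cannulated. Carotid arterial pressure recorded. A 3.0 mm flow transducer on the right iliac artery. Intraarterial injections via a left femoral catheter tipped at the iliac bifurcation. Isoproterenol 0.4 μg ia given before and after timolol (320, 800 or 2000 μg/kg iv) to check β-blockade.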
# Rattus norvegicus [5] = test: Tested for maximum fall in mean arterial pressure in Spontaneously hypertensive rats after peroral administration by using 1% methyl cellulose as vehicle at 20 mg/kg; type: functional; conditions: route oral
# Rattus norvegicus [6] = test: Tested for maximum fall in mean arterial pressure in Spontaneously hypertensive rats after peroral administration by using 1% methyl cellulose as vehicle at 5 mg/kg; type: functional; conditions: route oral
# Canis familiaris [7] = test: Tested for increase in iliac blood flow was measured in anesthetized dogs after timolol administered intravenous at dose 2000 mg/kg; type: functional, Canis lupus familiaris, Artery; outline: as §2
# Rattus norvegicus [8] = test: Tested for maximum fall in mean arterial pressure in Spontaneously hypertensive rats after peroral administration by using 1% methyl cellulose as vehicle at 80 mg/kg; type: functional; conditions: route oral
# Canis familiaris [9] = test: Tested for increase in iliac blood flow was measured in anesthetized dogs after timolol administered intravenous at dose 800 mg/kg; type: functional, Canis lupus familiaris, Artery; outline: as §2
# Rattus norvegicus [10] = test: Tested for maximum fall in mean arterial pressure in Spontaneously hypertensive rats after peroral administration by using 1% methyl cellulose as vehicle at 0.078 mg/kg; type: functional; conditions: route oral
# Rattus norvegicus [11] = test: Tested for maximum fall in mean arterial pressure in Spontaneously hypertensive rats after peroral administration by using 1% methyl cellulose as vehicle at 0.312 mg/kg; type: functional; conditions: route oral
# Rattus norvegicus [12] = test: Tested for maximum fall in mean arterial pressure in Spontaneously hypertensive rats after peroral administration by using 1% methyl cellulose as vehicle at 1.25 mg/kg; type: functional; conditions: route oral
# Canis familiaris [13] = test: Tested for increase in iliac blood flow was measured in anesthetized dogs after timolol administered intravenously at dose 800 µg/kg
# Canis familiaris [14] = test: Tested for increase in iliac blood flow was measured in anesthetized dogs before timolol administered intra arterially at dose 400 mg/kg
# Rattus norvegicus [15] = test: Comparative effect on Maximum fall in mean arterial pressure of spontaneously hypertensive rat at the dose 0.312 mg/kg per os; type: functional, Artery
# Rattus norvegicus [16] = test: Comparative effect on Maximum fall in mean arterial pressure of spontaneously hypertensive rat at the dose 0.625 mg/kg per os; type: functional, Artery
# Rattus norvegicus [17] = test: Comparative effect on Maximum fall in mean arterial pressure of spontaneously hypertensive rat at the dose 1.25 mg/kg per os; type: functional, Artery
compound,measurement,setting,value
CC(C)(C)NCC(O)COc1nscc1Br (configuration not stated),ED50,Canis familiaris [1],3 µg/kg
same,ED50,Canis familiaris [2],3 µg/kg
same,Activity,Canis familiaris [3],33 mL/min
same,Activity,Canis familiaris [4],31 mL/min
same,MAP,Rattus norvegicus [5],30 mmHg
same,MAP,Rattus norvegicus [6],41 mmHg
CCOC(=O)c1sc(SC)nc1OCC(O)CNC(C)(C)C (configuration not stated),MAP,Rattus norvegicus [5],15 mmHg
CCOC(=O)c1scnc1OCC(O)CNC(C)(C)C (configuration not stated),MAP,Rattus norvegicus [5],9 mmHg
CC(C)(C)NCC(O)COc1nc2ncccc2cc1C#N (configuration not stated),Activity,Canis familiaris [4],0 mL/min
same,MAP,Rattus norvegicus [5],28 mmHg
same,MAP,Rattus norvegicus [6],22 mmHg
CC(C)(C)NCC(O)COc1nscc1C#N (configuration not stated),ED50,Canis familiaris [1],27 µg/kg
same,ED50,Canis familiaris [2],28 µg/kg
same,Activity,Canis familiaris [4],22 mL/min
same,MAP,Rattus norvegicus [5],52 mmHg
same,MAP,Rattus norvegicus [6]; 5 mg/kg,27 mmHg and 9 mmHg
same,Activity,Canis familiaris [7],20 mL/min
Cc1nc(OC[C@@H](O)CNC(C)(C)C)c(C(N)=O)s1,MAP,Rattus norvegicus [5],11 mmHg
CC(C)(C)NC[C@H](O)COc1nc(-c2ccccc2)sc1C(N)=O,MAP,Rattus norvegicus [5],15 mmHg
CC(C)(C)NC[C@H](O)COc1nc(-c2ccccc2)sc1C#N,MAP,Rattus norvegicus [5],9 mmHg
same,MAP,Rattus norvegicus [6],11 mmHg
same,MAP,Rattus norvegicus [8],14 mmHg
Cc1sc(-c2ccccc2)nc1OC[C@@H](O)CNC(C)(C)C,MAP,Rattus norvegicus [5],17 mmHg
same,MAP,Rattus norvegicus [8],12 mmHg
CCOC(=O)c1sc(-c2ccccc2)nc1OC[C@@H](O)CNC(C)(C)C,MAP,Rattus norvegicus [5],10 mmHg
Cc1sc(-c2ccncc2)nc1OC[C@@H](O)CNC(C)(C)C,MAP,Rattus norvegicus [5],41 mmHg
same,MAP,Rattus norvegicus [6],8 mmHg
Cc1nc(OC[C@@H](O)CNC(C)(C)C)c(C#N)s1,MAP,Rattus norvegicus [5],21 mmHg
CC(C)(C)NCC(O)COc1nc2ccncc2cc1C#N (configuration not stated),MAP,Rattus norvegicus [5],22 mmHg
CC(C)(C)NCC(O)COc1ncccc1C#N (configuration not stated),ED50,Canis familiaris [1],5.2 µg/kg
same,ED50,Canis familiaris [2],1.5 µg/kg
same,Activity,Canis familiaris [4],98 mL/min
same,Activity,Canis familiaris [9],62 mL/min
same,MAP,Rattus norvegicus [10],19 mmHg
same,MAP,Rattus norvegicus [11],30 mmHg
same,MAP,Rattus norvegicus [12],47 mmHg
same,Activity,Canis familiaris [7],90 mL/min
same,Activity,Canis familiaris [13],38 mL/min
CSc1nc(OCC(O)CNC(C)(C)C)c(C(N)=O)s1 (configuration not stated),MAP,Rattus norvegicus [5],11 mmHg
CC(C)(C)NCC(O)COc1ncsc1C#N (configuration not stated),ED50,Canis familiaris [1],30 µg/kg
same,ED50,Canis familiaris [2],10 µg/kg
same,Activity,Canis familiaris [4],125 mL/min
same,MAP,Rattus norvegicus [10],11 mmHg
same,MAP,Rattus norvegicus [11],26 mmHg
same,MAP,Rattus norvegicus [12],29 mmHg
same,MAP,Rattus norvegicus [5],37 mmHg
same,MAP,Rattus norvegicus [6],42 mmHg
CC(C)(C)NCC(O)COc1nccnc1C#N (configuration not stated),MAP,Rattus norvegicus [5],8 mmHg
CC(C)(C)NCC(O)COc1nsnc1C#N (configuration not stated),MAP,Rattus norvegicus [6],9 mmHg
CC(C)(C)NCC(O)COc1ccsn1 (configuration not stated),MAP,Rattus norvegicus [12],8 mmHg
same,MAP,Rattus norvegicus [5],22 mmHg
same,MAP,Rattus norvegicus [6],26 mmHg
Cc1nc(OCC(O)CNC(C)(C)C)c(C(N)=O)s1 (racemic),MAP,Rattus norvegicus [12],22 mmHg
same,MAP,Rattus norvegicus [5],23 mmHg
same,MAP,Rattus norvegicus [6],30 mmHg
NNc1nncc2ccccc12 [HYDRALAZINE],Activity,Canis familiaris [4],66 mL/min
same,Activity,Canis familiaris [14],78 mL/min
CC(C)NCC(O)COc1cccc2ccccc12 (configuration not stated) [PROPRANOLOL],ED50,Canis familiaris [1],19 µg/kg
same,ED50,Canis familiaris [2],51 µg/kg
same,MAP,Rattus norvegicus [12],12 mmHg
same,MAP,Rattus norvegicus [5],14 mmHg
same,MAP,Rattus norvegicus [6],7 mmHg
CC(C)(C)NC[C@H](O)COc1nsnc1N1CCOCC1 [TIMOLOL],ED50,Canis familiaris [1],1.3 µg/kg
same,ED50,Canis familiaris [2],2.4 µg/kg
same,MAP,Rattus norvegicus [15],3 mmHg
same,MAP,Rattus norvegicus [16],0 mmHg
same,MAP,Rattus norvegicus [17],-1 mmHg
